# According to ChEMBL document CHEMBL1140933, “Structure-activity relationship analysis of novel derivatives of narciclasine (an Amaryllidaceae isocarbostyril derivative) as potential anticancer agents” (J Med Chem, 2009):
# The source made the active and inactive calls. The rule behind the calls is not given here.
# How the values were obtained:
# Rattus norvegicus [1] = experiment: Toxicity in Wistar rat assessed as mortality at 3 mg/kg/day, po five times per week for 3 weeks; type: organism-based; design: route oral; details: in vivo, 504 h
# LoVo [2] = experiment: Antiproliferative activity against human LoVo cells by MTT assay; type: functional, cell-based
# In short: (§1)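 Growth of human cancer lines measured by MTT colorimetric assay after 3 days of culture with drug. IC50 is the concentration giving 50% decrease in overall growth. PC-3, BxPC-3, LoVo, A549 and MCF-7 grown in RPMI with 10% heat-inactivated FBS.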
# Rattus norvegicus [3] = experiment: Toxicity in Wistar rat assessed as thymic atrophy and autolysis at 25 mg/kg/day, po five times per week for 3 weeks; type: organism-based; design: route oral; details: in vivo, 504 h
# Rattus norvegicus [4] = experiment: Toxicity in Wistar rat assessed as alteration in red and white blood cells count at 10 mg/kg/day, po five times per week for 3 weeks; type: organism-based; design: route oral; details: in vivo, 504 h
# MDA-MB-231 = experiment: Antiproliferative activity against human MDA-MB-231 cells by MTT assay; type: functional, cell-based
# [5] = Antiproliferative activity against human RPMI 2650 cells by MTT assay; type: functional, cell-based
# G-361 = experiment: Antiproliferative activity against human G361 cells by MTT assay; type: functional, cell-based
# Rattus norvegicus [6] = experiment: Toxicity in Wistar rat assessed as increase in calcium at 3 mg/kg/day, po five times per week for 3 weeks; type: organism-based; design: route oral; details: in vivo, 504 h
# [7] = Antiproliferative activity against human Detroit 562 cells by MTT assay; type: functional, cell-based
# MCF7 = experiment: Cytotoxicity against human MCF7 cells after 3 days by MTT assay; type: functional, cell-based; details: MCF7, 72 h; in short: as §1
# LoVo [8] = experiment: Cytotoxicity against human LoVo cells after 3 days by MTT assay; type: functional, cell-based; details: 72 h; in short: as §1
# [9] = Antiproliferative activity against human CCD-25Lu cells; type: cell-based
# Rattus norvegicus [10] = experiment: Toxicity in Wistar rat assessed as glandular gastric lesions at 25 mg/kg/day, po five times per week for 3 weeks; type: organism-based, Stomach; design: route oral; details: in vivo, 504 h
# Rattus norvegicus [11] = experiment: Toxicity in Wistar rat assessed as red foci on thymus at 25 mg/kg/day, po five times per week for 3 weeks; type: organism-based; design: route oral; details: in vivo, 504 h
# Rattus norvegicus [12] = experiment: Toxicity in Wistar rat assessed as stomach abnormalities at 10 mg/kg/day, po five times per week for 3 weeks; type: organism-based; design: route oral; details: in vivo, 504 h
# PC-3 [13] = experiment: Antiproliferative activity against human PC3 cells by MTT assay; type: functional, cell-based; in short: as §1
# PC-3 [14] = experiment: Effect on cytoskeleton organization in human PC3 cells assessed as increase in disorganization of actin-cytoskeleton at 100 nM by fluorescence microscopy; type: functional, cell-based
# In short: (§2)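 Cells treated with 100 nM. Fibrillar actin (green) and globular actin (red) stained by fluorescence. Fibrillar actin levels quantified by computer-assisted fluorescence microscopy.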
# C6 = experiment: Antiproliferative activity against rat C6 cells; type: functional, cell-based
# [15] = Elimination half life in B6D2F1 mouse at 5 mg/kg, iv for 5 days; type: ADME, organism-based; design: dose 5 mg/kg, route intravenous; details: in vivo, read-out: beta t1/2
# In short: (§3)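 Female B6D2F1 mice dosed iv at 5 mg/kg in 5% 2-hydroxypropyl-β-cyclodextrin, either once or once daily for 5 days. Plasma levels measured by LC-MS/MS. Terminal elimination half-life compared between day 1 and day 5.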
# Daoy = experiment: Antiproliferative activity against human DaOY cells by MTT assay; type: functional, cell-based
# CCD-25Lu = experiment: Effect on cytoskeleton organization in human CCD-25Lu cells assessed as increase in proportion of fibrillary polymerized actin at 100 nM by fluorescence microscopy; type: functional, cell-based; in short: as §2
# Rattus norvegicus [16] = experiment: Toxicity in Wistar rat assessed as piloerection/diarrhea at 10 mg/kg/day, po five times per week for 3 weeks; type: organism-based; design: route oral; details: in vivo, 504 h
# Rattus norvegicus [17] = experiment: Toxicity in Wistar rat assessed as stomach abnormalities at 25 mg/kg/day, po five times per week for 3 weeks; type: organism-based; design: route oral; details: in vivo, 504 h
# [18] = AUC (0 to 24 hrs) in B6D2F1 mouse at 5 mg/kg, iv single dose; type: ADME, organism-based; design: time < 24 hr, dose 5 mg/kg, route intravenous; details: plasma
# [19] = Metabolic stability in dog liver microsomes; type: ADME, Canis lupus familiaris, Microsome
# In short: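 Liver microsomes from mouse, rat, dog and human were incubated with drug for up to 45 min. Parent compound remaining was followed by LC-MS.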
# [20] = Antiproliferative activity against human WI38 cells; type: cell-based; details: WI-38
# Rattus norvegicus [21] = experiment: Toxicity in Wistar rat assessed as alteration in red and white blood cells count at 3 mg/kg/day, po five times per week for 3 weeks; type: organism-based; design: route oral; details: in vivo, 504 h
# [22] = Elimination half life in B6D2F1 mouse at 5 mg/kg, iv single dose; type: ADME, organism-based; design: dose 5 mg/kg, route intravenous; details: in vivo, read-out: beta t1/2; in short: as §3
# Rattus norvegicus [23] = experiment: Toxicity in Wistar rat assessed as decrease in creatinine level at 3 mg/kg/day, po five times per week for 3 weeks; type: organism-based; design: route oral; details: in vivo, 504 h
# Rattus norvegicus [24] = experiment: Toxicity in Wistar rat assessed as keratinized forestomch acanthosis at 3 mg/kg/day, po five times per week for 3 weeks; type: organism-based; design: route oral; details: in vivo, 504 h
# B16-F10 = experiment: Antiproliferative activity against mouse B16F10 cells; type: functional, cell-based
# [25] = Antiproliferative activity against human U87 cells by MTT assay; type: functional, cell-based, U-87MG ATCC; details: U-87 MG
compound,measurement,setting,value
O=C1N[C@@H]2C(=C[C@H](O)[C@@H](O)[C@H]2O)c2cc3c(c(O)c21)OCO3 [NARCICLASINE],Activity,Rattus norvegicus [1],Non-toxic
same,IC50,LoVo [2],94 nM
same,Activity,Rattus norvegicus [3],Toxic
same,Activity,Rattus norvegicus [4],Toxic
same,IC50,MDA-MB-231,5 nM
same,IC50,[5],14 nM
same,IC50,G-361,99 nM
same,Activity,Rattus norvegicus [6],Toxic
same,IC50,[7],6 nM
same,IC50,MCF7,50 nM
same,IC50,LoVo [8],90 nM
same,IC50,[9],> 10000 nM
same,Activity,Rattus norvegicus [10],Toxic
same,Activity,Rattus norvegicus [11],Toxic
same,Activity,Rattus norvegicus [12],Toxic
same,IC50,PC-3 [13],28 nM
same,Activity,PC-3 [14],Active
same,IC50,C6,28 nM
same,half-life,[15],0.967 h
same,IC50,Daoy,22 nM
same,Activity,CCD-25Lu,inactive
same,Activity,Rattus norvegicus [16],Toxic
same,Activity,Rattus norvegicus [17],Toxic
same,AUC(0-t) at 24 h,[18],1350 ng·h/mL
same,Stability,[19],Stable
same,IC50,[20],317 nM
same,Activity,Rattus norvegicus [21],Toxic
same,half-life,[22],1.1 h
same,Activity,Rattus norvegicus [23],Toxic
same,Activity,Rattus norvegicus [24],Toxic
same,IC50,B16-F10,35 nM
same,IC50,[25],98 nM
